Series [1] concerns the target T1, Myeloperoxidase (Homo sapiens, UniProt P05164).
T1 sequence (P05164 whole entry): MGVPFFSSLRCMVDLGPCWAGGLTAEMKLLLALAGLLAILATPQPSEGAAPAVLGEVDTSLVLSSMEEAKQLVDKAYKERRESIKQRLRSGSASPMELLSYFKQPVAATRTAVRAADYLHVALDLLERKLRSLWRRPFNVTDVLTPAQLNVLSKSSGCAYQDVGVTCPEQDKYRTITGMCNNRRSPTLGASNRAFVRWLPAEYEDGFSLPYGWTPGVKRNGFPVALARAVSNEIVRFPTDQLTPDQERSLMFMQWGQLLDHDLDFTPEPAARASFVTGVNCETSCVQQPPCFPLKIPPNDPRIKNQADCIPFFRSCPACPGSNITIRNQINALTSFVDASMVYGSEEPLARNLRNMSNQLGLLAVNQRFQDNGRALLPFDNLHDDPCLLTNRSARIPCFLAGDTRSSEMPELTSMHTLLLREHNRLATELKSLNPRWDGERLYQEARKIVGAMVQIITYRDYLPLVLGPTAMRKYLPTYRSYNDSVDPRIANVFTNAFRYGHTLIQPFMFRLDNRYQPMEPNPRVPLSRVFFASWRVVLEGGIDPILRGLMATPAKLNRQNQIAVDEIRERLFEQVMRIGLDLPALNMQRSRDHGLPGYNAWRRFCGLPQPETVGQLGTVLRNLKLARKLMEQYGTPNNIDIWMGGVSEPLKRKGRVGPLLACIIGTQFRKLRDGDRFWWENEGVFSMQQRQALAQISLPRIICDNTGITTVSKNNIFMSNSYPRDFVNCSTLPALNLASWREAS
The series is described as follows: Inhibition of human recombinant myeloperoxidase by amplex red assay.

Series [2] addresses T2, Xanthine dehydrogenase/oxidase (Homo sapiens, UniProt P47989). The series is described as follows: Inhibition of xanthine oxidase (unknown origin) assessed as superoxide generation measured for 20 mins by luminescence analysis using 50 uM xanthine as a substrate. Put shortly: (§1)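 Xanthine/xanthine oxidase served as the oxidant source to check for assay interference. The buffer and pH matched the MPO Amplex Red assay. Inhibitors were tested over a range up to 100 μM.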

Series [3] deals with T3, Myeloperoxidase (Homo sapiens) (UniProt P05164).
T3 sequence (whole entry): T1 sequence (P05164 whole entry)
Conditions: 100 uM.

Series [4] deals with T2, Xanthine dehydrogenase/oxidase. The experiment in a line: Inhibition of xanthine oxidase (unknown origin) assessed as superoxide generation upto 100 uM measured for 20 mins by luminescence analysis using 50 uM xanthine as a substrate. To be noted: read-out: Imax. Put shortly:
as §1

Series [5] relates to Armoracia rusticana. The series is described as follows: Inhibition of horseradish peroxidase by amplex red assay. Put shortly:
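Interference counter-screen: the Amplex Red peroxidase assay was run with HRP (20 nM) in place of human MPO, across a range of compound concentrations. Points are the mean ± SEM of three determinations.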

Series [6] can be described thus: Solubility of compound in water by nephelometry. Type of series: physicochemical.
Series [7] concerns the target T3, Myeloperoxidase (Homo sapiens). To be noted: 6 uM.

The structures appear in SMILES notation. The source made the active and inactive calls. No cut-off for these calls is given here. Where only a bound is given, the exact number is not on record here.

By IC50 is commonly meant the concentration that gives 50% inhibition. By solubility (kinetic) is commonly meant the concentration staying in solution when a stock, usually in DMSO, is diluted into the medium.

T2 sequence (P47989 whole entry): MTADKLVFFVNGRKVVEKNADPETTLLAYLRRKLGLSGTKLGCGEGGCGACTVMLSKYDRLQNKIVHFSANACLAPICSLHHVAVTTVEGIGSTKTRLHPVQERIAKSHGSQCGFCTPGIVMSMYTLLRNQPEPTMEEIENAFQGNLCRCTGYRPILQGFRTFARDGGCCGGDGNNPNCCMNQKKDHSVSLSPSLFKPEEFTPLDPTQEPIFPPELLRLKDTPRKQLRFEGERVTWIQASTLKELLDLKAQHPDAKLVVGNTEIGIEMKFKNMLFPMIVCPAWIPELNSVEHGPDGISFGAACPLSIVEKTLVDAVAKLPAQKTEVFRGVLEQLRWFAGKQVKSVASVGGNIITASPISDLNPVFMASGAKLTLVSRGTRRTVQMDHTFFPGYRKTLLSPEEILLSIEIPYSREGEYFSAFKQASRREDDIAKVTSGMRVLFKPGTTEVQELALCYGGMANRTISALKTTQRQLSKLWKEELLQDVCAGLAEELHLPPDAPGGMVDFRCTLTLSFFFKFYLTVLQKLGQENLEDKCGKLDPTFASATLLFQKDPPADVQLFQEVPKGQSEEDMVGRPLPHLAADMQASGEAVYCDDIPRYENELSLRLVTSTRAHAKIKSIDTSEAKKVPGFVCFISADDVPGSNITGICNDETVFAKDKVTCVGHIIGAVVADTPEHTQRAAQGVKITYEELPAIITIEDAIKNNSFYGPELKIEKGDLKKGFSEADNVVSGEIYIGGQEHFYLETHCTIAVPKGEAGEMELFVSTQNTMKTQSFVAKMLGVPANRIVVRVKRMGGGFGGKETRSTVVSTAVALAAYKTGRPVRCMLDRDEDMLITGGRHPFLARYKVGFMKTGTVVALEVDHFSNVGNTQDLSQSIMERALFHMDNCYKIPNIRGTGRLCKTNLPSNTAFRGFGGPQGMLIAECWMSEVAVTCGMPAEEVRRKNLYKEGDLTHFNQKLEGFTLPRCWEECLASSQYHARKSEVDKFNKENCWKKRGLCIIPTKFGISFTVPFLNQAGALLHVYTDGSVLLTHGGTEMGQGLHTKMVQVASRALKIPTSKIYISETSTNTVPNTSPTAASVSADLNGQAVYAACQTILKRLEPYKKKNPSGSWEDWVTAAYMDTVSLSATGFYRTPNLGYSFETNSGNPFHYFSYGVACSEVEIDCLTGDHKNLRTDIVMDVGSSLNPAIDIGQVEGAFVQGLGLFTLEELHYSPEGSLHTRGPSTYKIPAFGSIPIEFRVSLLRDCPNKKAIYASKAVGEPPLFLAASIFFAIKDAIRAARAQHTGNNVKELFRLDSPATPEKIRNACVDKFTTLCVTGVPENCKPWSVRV

On to `CCn1c(=S)[nH]c2ccc(F)cc2c1=O`, for which the results for the IC50 in series [1] (read-out: IC50) and in series [2] were 15000 nM and “Not Active”, respectively.
On to `O=C(NO)c1ccccc1O`, for which the inhibition result in series [3] is “Active”.
As to `CCN(CC)CCn1c(=S)[nH]c2ccccc2c1=O`, the IC50 in series [1] (read-out: IC50) is 1600 nM; in series [2], “Not Active”.
Take `CN(C)CCCn1c(=S)[nH]c2c(Cl)cc(Cl)cc2c1=O`: the concentration for half-maximal inhibition (IC50) in series [1] (read-out: IC50) was over 20000 nM; in series [2], “Not Active”.
For the compound `CN(C)CCCn1c(=S)[nH]c2cc(F)c(F)cc2c1=O.Cl`, the IC50 is 1200 nM in series [1] (read-out: IC50) and “Not Active” in series [2].
As to `CN(C)CCCn1c(=S)[nH]c2ccc(F)cc2c1=O.Cl`, the IC50 in series [1] (read-out: IC50) was 600 nM; in series [2] it was “Not Active”.
The corresponding values for `CN1CCN(CCCn2c(=S)[nH]c3ccccc3c2=O)CC1` are 1400 nM and “Not Active”.
In the same order, the values of `CN(C)CCn1c(=S)[nH]c2ccccc2c1=O` are 1700 nM and “Not Active”.
Consider `CN(C)CCCCCCn1c(=S)[nH]c2ccc(F)cc2c1=O`, for which, in series [4], the Emax turned out to be 35%. For the same compound, the IC50 in series [1] (read-out: IC50) is over 20000 nM; in series [2] (read-out: IC50), 18 µM.
For `CN(C)CCCCCn1c(=O)[nH]c2ccccc2c1=O`, the results for the concentration for half-maximal inhibition (IC50) in series [1] (read-out: IC50) and in series [2] were 10000 nM and “Not Active”, respectively.
For the compound `CC(C)n1c(=S)[nH]c2cc3c(cc2c1=O)OCCO3`, the Emax in series [4] is 60%. For the same compound, the concentration for half-maximal inhibition (IC50) in series [1] (read-out: IC50) was over 20000 nM; in series [2] (read-out: IC50), 4.5 µM.
On to `O=c1c2ccccc2[nH]c(=S)n1CCN1CCCCC1`, for which the concentration for half-maximal inhibition (IC50) in series [1] (read-out: IC50) was 400 nM; in series [2], “Not Active”.
For `CN(C)CCCn1c(=S)[nH]c2cc(Cl)ccc2c1=O`, the Emax in series [4] stood at 50%. Also, the IC50 in series [1] (read-out: IC50) amounted to 8000 nM; in series [2] (read-out: IC50) it was 4 µM.
In the case of `CN(C)CCCn1c(=S)[nH]c2ccccc2c1=O`, the Emax in series [4] was 20%. Also, the IC50 in series [1] (read-out: IC50) came to 1300 nM; in series [2] (read-out: IC50), 20 µM.
Turning to `CN(C)CCCn1c(=O)[nH]c2ccccc2c1=O`, the IC50 entry in series [1] and in series [2] was “Not Active” in each case.
For the compound `O=c1c2ccccc2[nH]c(=S)n1CCCCCO`, the values for the IC50 in series [1] (read-out: IC50) and in series [2] were over 40000 nM and “Not Active”, respectively.
`O=C(Nn1c(=S)[nH]c2ccc(F)cc2c1=O)c1cccc(F)c1`: in series [5], the inhibition result was “inactive”.
As to `CN(C)CCCCn1c(=O)[nH]c2ccccc2c1=O`, the half-maximal inhibitory concentration (IC50) is 10000 nM in series [1] (read-out: IC50) and “Not Active” in series [2].
For `CN(C)CCCn1c(=S)[nH]c2ccc(Cl)cc2c1=O.Cl`, in series [4], the Emax stood at 71%. The IC50 in series [1] (read-out: IC50) is 800 nM; in series [2] (read-out: IC50), 15 µM. Also, in series [5], the inhibition result is “inactive”. Further, in series [6], the solubility (kinetic) came to 90 µg/mL.
As to `O=C(Nn1c(=S)[nH]c2cc3c(cc2c1=O)OCCO3)c1ccc(C(F)(F)F)cc1`, the figures for the IC50 in series [1] (read-out: IC50) and in series [2] were 300 nM and “Not Active”, respectively.
As to `NNC(=O)c1ccc(N)cc1`, the inhibition result in series [7] is “Active”.

The values are drawn from ChEMBL document CHEMBL3739290, “Thioxo-dihydroquinazolin-one Compounds as Novel Inhibitors of Myeloperoxidase” (ACS Med Chem Lett, 2015).
